Reference: ChEMBL document CHEMBL1125388, “New modified heterocyclic phenylalanine derivatives. Incorporation into potent inhibitors of human renin” (J Med Chem, 1992)
Values joined by “and” are separate entries in the source; they are usually repeats but may differ in a detail not shown here. Equal entries are not always repeated.

Target: T1, Renin (Homo sapiens, UniProt P00797)
T1 sequence (P00797 whole entry): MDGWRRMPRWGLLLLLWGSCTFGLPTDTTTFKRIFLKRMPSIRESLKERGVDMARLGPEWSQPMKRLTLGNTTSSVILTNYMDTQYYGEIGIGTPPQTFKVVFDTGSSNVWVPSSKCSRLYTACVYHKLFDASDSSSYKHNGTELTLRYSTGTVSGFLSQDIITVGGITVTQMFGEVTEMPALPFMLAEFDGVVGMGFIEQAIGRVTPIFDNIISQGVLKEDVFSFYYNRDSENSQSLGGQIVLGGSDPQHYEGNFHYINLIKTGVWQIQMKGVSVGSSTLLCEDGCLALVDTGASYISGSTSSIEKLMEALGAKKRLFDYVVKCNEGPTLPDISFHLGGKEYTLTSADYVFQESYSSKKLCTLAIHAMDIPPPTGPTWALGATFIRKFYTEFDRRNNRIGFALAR
Assay: Inhibition of human recombinant renin
Summary of the method: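 Recombinant human renin (0.05 GU/mL, set to generate 30-40 ng A1/mL per h) incubated with 20 μM human renin substrate stock, pH 5.7 phosphate buffer with BSA, EDTA and PMSF, 1% DMSO final, 37 °C for 1 h; 4 °C blank tubes. RIA (3 h room temperature, γ counting) against standard curve; IC50 reported.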

| SMILES | IC50 |
| --- | --- |
| COC(=O)C(O)[C@H](CC1CCCCC1)NC(=O)C(CC(C)C)NC(=O)[C@H](Cc1ccccc1)N1C(=O)c2cccc3cccc(c23)C1=O (stereo not given in full) | 391 nM |
| CC(C)CC(NC(=O)[C@H](Cc1ccccc1)N1CC2CCCN2C1=O)C(=O)N[C@@H](CC1CCCCC1)C(O)C(=O)OC(C)C (stereo not given in full) | 141 nM |
| COC(=O)C(O)[C@H](CC1CCCCC1)NC(=O)C(CC(C)C)NC(=O)[C@H](Cc1ccccc1)NC(=O)OC(C)(C)C (stereo not given in full) | 8 nM and 24 nM |
| COC(=O)C(O)[C@H](CC1CCCCC1)NC(=O)C(Cc1cnc[nH]1)NC(=O)[C@H](Cc1ccccc1)N1Cc2ccccc2C1=O (stereo not given in full) | 186 nM |
| CC(C)CC(NC(=O)[C@H](Cc1ccccc1)N1CCCC1=O)C(=O)N[C@@H](CC1CCCCC1)C(O)C(=O)OC(C)C (stereo not given in full) | 157 nM |
| COC(=O)C(O)[C@H](CC1CCCCC1)NC(=O)C(CC(C)C)NC(=O)[C@H](Cc1ccccc1)N1Cc2ncccc2C1=O (stereo not given in full) | 207 nM |

Other lines, results leading:

| IC50 | SMILES |
| --- | --- |
| 100 nM | CC(C)CC(NC(=O)[C@H](Cc1ccccc1)N1Cc2nccn2C1=O)C(=O)N[C@@H](CC1CCCCC1)C(O)C(=O)OC(C)C (stereo not given in full) |
| 80 nM | CC(C)CC(NC(=O)[C@H](Cc1ccccc1)N1Cc2cccc3cccc(c23)C1=O)C(=O)N[C@@H](CC1CCCCC1)C(O)C(=O)OC(C)C (stereo not given in full) |
| 36 nM | CC(C)CC(NC(=O)[C@H](Cc1ccccc1)N1Cc2ccccc2C1=O)C(=O)N[C@@H](CC1CCCCC1)C(O)C(=O)OC(C)C (stereo not given in full) |
| 23 nM | COC(=O)C(O)[C@H](CC1CCCCC1)NC(=O)C(CC(C)C)NC(=O)[C@H](Cc1ccccc1)N1Cc2ccccc2C1=O (stereo not given in full) |
| 16 nM | CCCC[C@H](NC(=O)[C@H](Cc1ccccc1)N1Cc2ccccc2C1=O)C(=O)N[C@@H](CC1CCCCC1)C(O)C(=O)OC(C)C (stereo not given in full) |
| 8.9 nM | CCC[C@H](NC(=O)[C@H](Cc1ccccc1)N1Cc2ccccc2C1=O)C(=O)N[C@@H](CC1CCCCC1)C(O)C(=O)OC(C)C (stereo not given in full) |

Target: T2, Renin (Homo sapiens) (UniProt P00797)
T2 sequence (whole entry): T1 sequence (P00797 whole entry)
Assay: Inhibition of human recombinant renin at 1 uM

| inhibition [%] | SMILES |
| --- | --- |
| 86.4 | COC(=O)C(O)[C@H](CC1CCCCC1)NC(=O)C(CC(C)C)NC(=O)[C@H](Cc1ccccc1)N1CC(C)(C)OC1=O (stereo not given in full) |
| 76 | COC(=O)C(O)[C@H](CC1CCCCC1)NC(=O)C(CC(C)C)NC(=O)[C@H](Cc1ccccc1)N1C(=O)OC(C)(C)C1C (stereo not given in full) |
| 45 | COC(=O)C(O)[C@H](CC1CCCCC1)NC(=O)C(CC(C)C)NC(=O)[C@H](Cc1ccccc1)N1C(=O)c2ccccc2C1=O (stereo not given in full) |
